Assay results as given in article PMC6400523 (The Journal of General Physiology, 2019).

Legend:
rat ASCT2 = molecular target: T1, rat ASCT2 (Rattus norvegicus, UniProt D3ZJ25); assay type: cell-based; settings: for Behaviour in anion current assay (inhibitor / substrate): rASCT2, direction of induced current
T1 sequence (D3ZJ25 1-555): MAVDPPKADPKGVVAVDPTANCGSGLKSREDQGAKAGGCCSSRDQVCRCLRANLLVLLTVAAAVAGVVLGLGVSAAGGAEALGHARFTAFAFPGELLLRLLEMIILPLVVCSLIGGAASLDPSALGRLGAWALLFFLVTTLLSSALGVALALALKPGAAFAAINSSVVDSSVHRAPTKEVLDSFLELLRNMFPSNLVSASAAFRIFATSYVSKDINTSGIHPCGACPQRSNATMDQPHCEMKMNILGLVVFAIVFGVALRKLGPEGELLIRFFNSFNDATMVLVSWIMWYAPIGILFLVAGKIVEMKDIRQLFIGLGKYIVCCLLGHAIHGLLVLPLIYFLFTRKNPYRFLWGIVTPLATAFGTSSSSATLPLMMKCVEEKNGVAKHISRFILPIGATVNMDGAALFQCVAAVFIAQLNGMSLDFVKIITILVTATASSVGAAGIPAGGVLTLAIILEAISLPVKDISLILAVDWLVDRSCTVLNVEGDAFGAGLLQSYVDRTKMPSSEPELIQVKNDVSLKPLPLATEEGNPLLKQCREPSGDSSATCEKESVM
How it was run: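 HEK293 cells cotransfected with rASCT2 and YFP cDNA; whole-cell recording 24–30 h later at 0 mV. External 140 mM NaCl, 2 mM MgCl2, 2 mM CaCl2, 10 mM HEPES pH 7.40; NaSCN pipette solution with 10 mM alanine. 1 mM L-alanine control; outward current = leak inhibition. Ki from Michaelis–Menten-like fit, including varied alanine; Imax from 1 mM response and Km. ≥4 repeats.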

hASCT2 = molecular target: T2, hASCT2 (Homo sapiens, UniProt Q15758); assay: Current recording in HEK293 cells expressing human ASCT2; assay type: cell-based
T2 sequence (Q15758 1-541): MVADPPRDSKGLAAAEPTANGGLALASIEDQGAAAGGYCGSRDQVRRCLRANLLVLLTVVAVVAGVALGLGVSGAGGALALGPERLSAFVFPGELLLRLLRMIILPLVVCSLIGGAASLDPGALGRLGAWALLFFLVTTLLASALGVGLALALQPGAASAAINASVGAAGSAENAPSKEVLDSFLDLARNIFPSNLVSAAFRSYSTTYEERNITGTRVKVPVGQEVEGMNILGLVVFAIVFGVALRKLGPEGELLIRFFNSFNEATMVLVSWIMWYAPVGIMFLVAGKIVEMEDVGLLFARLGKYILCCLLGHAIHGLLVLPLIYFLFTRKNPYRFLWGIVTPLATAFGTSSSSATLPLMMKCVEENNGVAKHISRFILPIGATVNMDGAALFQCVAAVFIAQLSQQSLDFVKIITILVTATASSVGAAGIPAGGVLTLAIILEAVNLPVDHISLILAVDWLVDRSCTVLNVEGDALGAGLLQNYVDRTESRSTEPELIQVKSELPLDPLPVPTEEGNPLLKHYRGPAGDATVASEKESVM

Row | Behaviour in anion current assay (inhibitor / substrate) (rat ASCT2) | further results | Compound
1 |  | Imax, maximum current at saturating concentration (rat ASCT2; rASCT2, compared with current induced by 1 mM alanine): highest outward current | 4-fluorobenzene sulfonamide [Compound 9b]
2 | properties of a transported substrate |  | NC[C@H](N)C(=O)O [Compound 1, L-2,3-diaminopropionic acid]
3 | borderline substrate-like properties |  | CS(N)(=O)=O [Compound 2b, methanesulfonamide]
4 |  | Current for saturating alanine in hASCT2 (hASCT2): < 20 pA | C[C@H](N)C(=O)O [alanine, L-alanine]
